In this test the test system is HL-60. In words: Growth inhibition of human HL60 cells after 3 days by MTT assay. In kind it is functional, cell-based. The following applies: HL-60, 72 h. A digest of the protocol:
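HL-60 human leukemia cells, […], seeded at 4000-5000 cells/well and […] before compound addition. Compounds tested at 0.01, 0.1, 1, 10 and 100 µg/mL for 3 days. MTT (5 mg/mL) added, formazan dissolved in DMSO after 4 h, OD read at 570 nm. Growth inhibition (%) = (OD_control − OD_treated)/OD_control × 100. Doxorubicin served as positive control.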
(Tetrazolium assays rely on reduction of a dye to a coloured formazan, in cell work by metabolically active cells.)

The text below walks through data of ChEMBL document CHEMBL1154823, “Polyacetylenes from Bupleurum longiradiatum” (J Nat Prod, 2009).

Turning to `CCCCCC/C=C/C=C/C#C/C=C/C=C/COC(C)=O`, inhibition was half-maximal at 11 µM (IC50).

As to `CCCCCC/C=C/C=C/C#CC#C/C=C\CO`, the IC50 – broadly, the concentration that inhibits the measured activity by half – came out at 11 µM.

In turn, `CCC[C@H](O)CC/C=C/C=C/C#CC#C/C=C\COC(C)=O` gave a concentration for half-maximal inhibition (IC50) of 9.4 µM.

`CCC[C@H](O)CC/C=C/C=C/C#CC#C/C=C\CO` [BUPLEUROTOXIN] showed an IC50 of 4.9 µM.

`CCCCCCC/C=C\CC#C/C=C/C=C/COC(C)=O` displayed a 50% inhibitory concentration (IC50) of 11 µM.

Consider `CCCCCCC/C=C\CC#CC#C/C=C\CO`, for which the midpoint of inhibition, the IC50, lay at 11 µM. That is a double-digit micromolar value.

`CCC[C@H](CC/C=C/C=C/C#CC#C/C=C\CO)OC(C)=O` [ACETYLBUPLEUROTOXIN]: half-maximal inhibition (IC50) required 11 µM.

The compound `OC/C=C/C=C/C#CC/C=C\CCCCCCCCO` yielded an IC50 greater than 10 µM.

Turning to `OC/C=C\C#CC#CC/C=C\CCCCCCCCO`, the half-maximal inhibitory concentration (IC50) was greater than 10 µM.

Compound `CC(=O)OC/C=C/C=C/C#CC/C=C\CCCCCCCCOC(C)=O` yielded an IC50 greater than 10 µM.

`CCCC/C=C/C=C/C#CC#C/C=C\CO` displayed a half-maximal inhibitory concentration (IC50) of 11 µM.

For `CCCC(=O)CC/C=C/C=C/C#CC#C/C=C\CO` [BUPLEURONOL], the 50% inhibitory concentration (IC50) was 11 µM. This counts as double-digit micromolar.

`CCCCC/C=C\CC#CC#C/C=C\CO` showed an IC50 of 11 µM.
